AF4-AF9 inh – inhibitors of AF4 peptide binding to AF9, primary screen, biochemical, AlphaScreen, biotin-AF4 peptide, FLAG-AF9, single point; actives 0.47% (n = 350,000); Protein AF-9 (Homo sapiens), P42568; inhibition, % at 10 µM;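 active = every replicate reaching a set inhibition limit, whatever the replicate mean, cut at about 25% in these data; inconclusive = mean inhibition reaches that limit but some replicates miss it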;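 note: 0% = plate neutral control median and 100% = total signal loss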
S100A4 MyoIIA – inhibitors of S100A4-myosin IIA peptide binding, primary screen, biochemical, fluorescence polarization, TAMRA-MyoIIA peptide; Protein S100-A4 (Homo sapiens), P26447; inhibition, % at 10.7 µM; actives 0.14% (n = 360,000); AID 652163, 2013;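 active = mean inhibition of at least 70% across replicates, with every replicate also reaching that level; inconclusive = mean inhibition reaches 70% but some replicates fall short; inactive = mean inhibition below 70%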
Target sequence (P26447 whole entry, looked up): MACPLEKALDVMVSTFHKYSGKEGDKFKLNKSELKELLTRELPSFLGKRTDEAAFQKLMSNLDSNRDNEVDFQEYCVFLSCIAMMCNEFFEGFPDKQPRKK
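Material: S100A4 monomer protein / Buffer or medium: 50 mM HEPES pH 7.2, 10 mM CaCl2, 100 mM KCl / Times: 5 min incubation before reading / Benchmarks: neutral control DMSO, positive control TFP / Reagent: labelled myosin peptide probe, 5 nM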
dFosB activator – activators of delta FosB homodimer, primary screen, biochemical, fluorescence polarization, TAMRA-CDK5 oligo, single point. purified delta FosB; percent of positive-control signal above neutral wells. activation, % at 25 µM. actives 0.99% (n = 340,000);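 active = mean activation above about 17%, with every replicate also reaching it, limit read from the data, passing the limit was not always enough; inconclusive = only one of the two conditions met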
Target sequence (P13346 whole entry, looked up): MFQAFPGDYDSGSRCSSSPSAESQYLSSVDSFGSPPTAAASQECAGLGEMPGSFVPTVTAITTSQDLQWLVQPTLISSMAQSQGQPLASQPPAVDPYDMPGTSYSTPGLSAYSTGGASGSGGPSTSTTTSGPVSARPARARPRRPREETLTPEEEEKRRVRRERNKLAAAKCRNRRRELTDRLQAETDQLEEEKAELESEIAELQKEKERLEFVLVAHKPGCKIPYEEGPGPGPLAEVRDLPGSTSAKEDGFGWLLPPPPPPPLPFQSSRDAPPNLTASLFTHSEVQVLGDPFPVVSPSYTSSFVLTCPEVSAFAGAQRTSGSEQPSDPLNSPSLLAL
RAD52 anneal inh – RAD52 DNA annealing inhibitors, primary screen, biochemical, FRET, single point, set 2; DNA repair protein RAD52 homolog (Homo sapiens), P43351; recombinant RAD52 DNA annealing, FRET fluorescence; inhibition, % at 18.7 µM; actives 0.46% (n = 360,000);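 active = every replicate showing at least 50% inhibition; inconclusive = mean inhibition at least 50% but not in every replicate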
RAD54 inh – inhibitors of human RAD54 branch migration, primary screen, biochemical, fluorescence, single point; RAD54 Holliday junction branch migration, FAM/BHQ fluorescence; inhibition, % at 10.4 µM; actives 0.14% (n = 360,000); AID 602329, 2012;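 active = mean normalized replicate activity at least 40 and at least half of replicates scoring 40 or more; inconclusive = only one of the two criteria met; inactive = mean below 40 and under half of replicates reaching 40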;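 note: 0% = median of neutral control wells and 100% = median of positive control wells; inhibitors cause a drop in the FAM fluorescence signal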
Alpha interfer – AlphaScreen signal interference counter-screen, dose response, artefact control, biochemical, cherry-picked samples, luminescence | shares compounds with AF4-AF9 inh | AC50, µM (series often up to 12 µM), inactives show at the top dose activity change, negative = inhibition | actives 45% (n = 530) | AID 720494, 2013; cut-off not given, nearly all actives have AC50 up to about 14 µM
RAD52 DNA ctr – DNA-binding compounds via dye displacement, dose response, artefact control for RAD52 inhibitor project, biochemical, fluorescence polarization, cherry-pick; AC50, µM; Salmon sperm DNA/acridine orange FP displacement; AID 652128, 2013; shares compounds with RAD52 anneal inh; actives 8% (n = 1,000);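 active = fitted half-maximal concentration for signal loss at or below twice the highest dose tested, in every separate run, actives reach about 64 µM in these data; inconclusive = runs disagree, or flat partial signal loss, or poor fit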
* hit, by the source's call; i = inactive; ? = inconclusive; . = no result shown; + = active, no number; ! = a repeat was not active. An excerpt weighted towards active compounds, which were near 1.5% of everything screened.

SMILES	AF4-AF9 inh	S100A4 MyoIIA	dFosB activator	RAD52 anneal inh	RAD54 inh	Alpha interfer	RAD52 DNA ctr
C=CCNC(=O)c1cc(-c2ccc3c(c2)OCO3)on1	-3	-5	8	-6	0	.	.
CCN(CC)c1ccc(/C=C/c2ccc3ccc(OC)cc3[n+]2CC)cc1	59*	100*	?	-34	-3	5.2µM*	.
Fc1ccc([C@@H]2CCNC[C@H]2COc2ccc3c(c2)OCO3)cc1	34*	0	-2	14	24	-28%	.
O=C(O)c1ccc(/C=C/c2ccc3cccc(O)c3n2)cc1	2	-2	-13	-1	.	.	.
Cc1cc(C(C)(C)C)cc(S(=O)(=O)Nc2ccc(O)c(C(=O)O)c2)c1C	.	.	0	.	.	.	.
COC(=O)CNc1nc(Cl)nc(Nc2ccc(C)cc2)n1	0	0	14	-15	9	.	.
CC(C)Nc1ccc(Nc2ccnc3cc4ccccc4cc23)cc1	84*	0	68*	99*	.	3µM*	22µM*
CC(=O)Nc1ccc(NC(=O)COC(=O)/C=C/c2ccc3c(c2)OCO3)cc1	-41	0	4	-10	-12	.	.
O=C(NCCc1ccccc1)[C@H]1[C@H](CO)[C@H]2Cn3c(ccc(-c4ccccc4)c3=O)[C@@H]1N2	1	-5	.	-6	2	.	.
C[C@H](CO)N1C[C@H](C)[C@@H](CN(C)Cc2ccc(C(F)(F)F)cc2)Oc2ccc(NC(=O)NC3CCCCC3)cc2CC1=O	2	-19	.	29	2	.	.
CC(OC(=O)c1cc2c(s1)CCCCC2)C(=O)NC(N)=O (stereo unspecified)	1	-8	?	-3	2	.	.
CCOc1ccc(NCc2cccn2-c2nnc(N3CCC(C(=O)NCCCN4CCCCC4C)CC3)s2)cc1 (stereo unspecified)	47*	22	-15	80*	13	14µM*	i
Cc1cc2cc(CNC(=O)c3cccc([N+](=O)[O-])c3)ccc2n1C	-7	?	4	54*	6	.	i
O=C(C[C@@H]1CC[C@@H]2NC[C@H](O)COC[C@H]2O1)NCCN1CCCC1	10	-15	.	1	.	.	.
C[n+]1c(-c2ccc(C=NNC(=O)c3ccc(C(=O)NN=Cc4ccc(-c5cn6ccccc6[n+]5C)cc4)cc3)cc2)cn2ccccc21	78*	3	-221	94*	.	-18%	26µM*
COc1cccc2sc(N(CCCN(C)C)C(=O)c3sc4ccccc4c3Cl)nc12	28*	-5	5	58*	33	.	i
O=C(C[C@H]1C=C[C@H](NS(=O)(=O)c2ccc(F)cc2)[C@@H](CO)O1)NC1CCC1	-5	3	.	-3	-6	.	.
COc1ccccc1-c1ccc2n(c1=O)C[C@@H]1[C@@H](CO)[C@H](C(=O)Nc3nccs3)N(C)[C@H]21	-2	2	.	-3	.	.	.
O=C(Nc1nc(-c2ccc(S(=O)(=O)N3CCOCC3)cc2)cs1)c1ccccc1	-2	-3	-1	-20	.	.	.
CN(C)c1ccc(Nc2nc(N)c3ccccc3n2)cc1	60*	0	0	46	22	12µM*	i
COc1ccc(NS(=O)(=O)c2ccc(C)c(C(=O)N3CCN(Cc4cc(OC)ccc4OC)CC3)c2)cc1	35*	-2	-3	2	14	-16%	.
CN(C)S(=O)(=O)c1ccc2oc(SCC(N)=O)nc2c1	.	.	-9	.	.	.	.
CCOC(=O)c1c(C)oc2cc(Cl)c(O)c(CN(C)C)c12	4	-2	-11	10	.	.	.
Cc1ccc(CNC(=O)Cn2nnc(C(=O)Nc3cccc(C)c3C)c2N)cc1	1	-5	6	-10	5	.	.
CC(C)(c1ccccc1)c1ccc(OCC(O)CNC2CCN(Cc3ccccc3)CC2)cc1 (stereo unspecified)	31*	10	?	41	11	-29%	.
SMILES	AF4-AF9 inh	S100A4 MyoIIA	dFosB activator	RAD52 anneal inh	RAD54 inh	Alpha interfer	RAD52 DNA ctr
COc1ccccc1-c1oc2ccccc2c1C#CC1(O)CCCCC1	7	-4	0	-164	-1	.	.
O=C(CN1CCCC1)N/N=C/c1c(O)ccc2ccccc12	38*	-3	5	-34	17	5.7µM*	.
C[C@H](CO)N1C[C@H](C)[C@@H](CN(C)Cc2ccc(C(F)(F)F)cc2)OCCCC[C@H](C)Oc2ccc(NC(=O)Cc3ccccc3)cc2C1=O	.	.	.	.	-1	.	.
COC1=C(Nc2ccccc2OC)C(=O)c2ccccc2C1=O	50*	-7	-2	-9	-3	7.9µM*	.
Cc1cc(C)nc(/N=C(\N)Nc2ccc(OCc3ccccc3)cc2)n1	12	-1	15	55*	.	.	i
COc1ccc(-c2oc3ccccc3c(=O)c2OC(C)=O)cc1	55*	3	-6	-36	3	7.3µM*	.
CC1=NN(c2ccccc2)C(=O)/C1=C/C=C/c1ccc(N(C)C)cc1	67*	6	-17	3	.	-41%	.
NC(=NCCCCCCN=C(N)/N=C(\N)Nc1ccc(Cl)cc1)/N=C(\N)Nc1ccc(Cl)cc1	53*!	-5	6	95*	59*!	-9%	i
O=[N+]([O-])c1cc(CN2CCCC2)ccc1Sc1ccc(Cl)cc1	34*	-4	-2	5	.	-32%	.
Cc1ccc(-n2nnc3c(=O)n(CC(=O)NCc4ccco4)cnc32)cc1	-4	0	0	-16	-3	.	.
CN1CCN(C(=O)C[C@@H]2C[C@H]3c4cc(NC(=O)C5CCC5)ccc4O[C@H]3[C@@H](CO)O2)CC1	-5	2	.	-10	-17	.	.
O=C(COC(=O)c1c2c(nc3ccccc13)/C(=C/c1cccc([N+](=O)[O-])c1)CCC2)NC1CCS(=O)(=O)C1 (stereo unspecified)	.	.	-3	.	.	.	.
CC1=NN(c2ccccc2)C(=O)/C1=C\C=C\c1ccccc1	5	1	.	-9	-7	.	.
C[C@@H]1CCCCO[C@H](CN(C)S(=O)(=O)c2ccccc2)[C@@H](C)CN([C@@H](C)CO)C(=O)c2cc(NC(=O)CCC(F)(F)F)ccc2O1	-5	-1	.	-25	0	.	.
Nc1ccc2nc(CCCO)[nH]c2c1	13	-19	-1	93*	36	.	i
Cc1ccc2c(c1)c1c(n2CC(O)CN2CCCCCC2)CCCC1 (stereo unspecified)	35*	-1	6	81*	5	-7%	i
